Here are results for two compounds from ChEMBL document CHEMBL1240526, “Development of a new epidermal growth factor receptor positron emission tomography imaging agent based on the 3-cyanoquinoline core: synthesis and biological evaluation” (Bioorg Med Chem, 2010).

In data set [1] the target is Epidermal growth factor receptor (Homo sapiens, UniProt P00533). Description: Inhibition of EGFR autophosphorylation in human A431 cells. The class given is cell-based, A-431.
The test system of data set [2] is Colon. The data set is described as follows: Biodistribution in human A431 cell xenografted nu/nu BALB/c mouse empty colon at 3.7 MBq after 60 mins. The class given is ADME, organism-based, A-431. The note with it: in vivo, 1 h.
The nature of data set [3]: Metabolic stability in mouse plasma assessed as compound remaining at 3.7 MBq after 2 mins. The note with it: read-out: Stability. The class given is ADME, cell-free. An outline of the steps: (§1)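 Non-tumor-bearing mice received 3.7 MBq of the ¹⁸F tracer iv. Plasma and liver were collected at 2, 30 and 60 min and snap-frozen. Samples were extracted in ice-cold MeOH (liver homogenized), centrifuged at 4 °C, then dried, filtered and run on radio-HPLC. Parent fraction = parent peak over total chromatogram radioactivity; plasma extraction efficiency 83.5%. Mean of three studies per time point.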

The subject of data set [4] is Colon. Description: Biodistribution in human A431 cell xenografted nu/nu BALB/c mouse full colon at 3.7 MBq after 60 mins. Format: ADME, organism-based, A-431. Particulars: in vivo, 1 h.
The nature of data set [5]: Biodistribution in human A431 cell xenografted nu/nu BALB/c mouse plasma at 3.7 MBq after 60 mins. The class given is ADME, organism-based, A-431. Particulars: in vivo, 1 h.
In another data set the test system is Brain. Description: Biodistribution in human A431 cell xenografted nu/nu BALB/c mouse brain at 3.7 MBq after 60 mins. The class given is ADME, organism-based, A-431. The note with it: in vivo, 1 h.
Data set [6] relates to Duodenum. Description: Biodistribution in human A431 cell xenografted nu/nu BALB/c mouse empty duodenum at 3.7 MBq after 60 mins. Format: ADME, organism-based, A-431. Particulars: in vivo, 1 h.
Data set [7] can be described thus: Metabolic stability in mouse plasma assessed as compound remaining at 3.7 MBq after 30 mins. The class given is ADME, cell-free. The note with it: read-out: Stability. In outline:
as §1

Another data set concerns Heart. Description: Biodistribution in human A431 cell xenografted nu/nu BALB/c mouse heart at 3.7 MBq after 60 mins. Particulars: in vivo, 1 h. The class given is ADME, organism-based, A-431.
A short description of data set [8]: Biodistribution in human A431 cell xenografted nu/nu BALB/c mouse gallbladder at 3.7 MBq after 60 mins. The class given is ADME, organism-based, Gall bladder, A-431. Particulars: in vivo, 1 h.
The nature of data set [9]: Metabolic stability in mouse liver assessed as compound remaining at 3.7 MBq after 30 mins. Format: ADME, tissue-based. The note with it: read-out: Stability. In outline: as §1
A short description of data set [10]: Biodistribution in human A431 cell xenografted nu/nu BALB/c mouse liver at 3.7 MBq after 60 mins. Particulars: in vivo, 1 h. Format: ADME, organism-based, A-431.
The nature of data set [11]: Biodistribution in human A431 cell xenografted nu/nu BALB/c mouse empty caecum at 3.7 MBq after 60 mins. Format: ADME, organism-based, A-431. Particulars: in vivo, 1 h.
For another data set, the system named is Blood. The data set is described as follows: Biodistribution in human A431 cell xenografted nu/nu BALB/c mouse blood at 3.7 MBq after 60 mins. Format: ADME, organism-based, A-431. The note with it: in vivo, 1 h.
The test system of the next data set is Lung. Description: Biodistribution in human A431 cell xenografted nu/nu BALB/c mouse lung at 3.7 MBq after 60 mins. The class given is ADME, organism-based, A-431. Particulars: in vivo, 1 h.
The subject of data set [12] is Stomach. Description: Biodistribution in human A431 cell xenografted nu/nu BALB/c mouse full stomach at 3.7 MBq after 60 mins. Format: ADME, organism-based, A-431. The note with it: in vivo, 1 h.
Another data set deals with Kidney. The data set is described as follows: Biodistribution in human A431 cell xenografted nu/nu BALB/c mouse kidney at 3.7 MBq after 60 mins. The class given is ADME, organism-based, A-431. Particulars: in vivo, 1 h.
The nature of data set [13]: Metabolic stability in mouse liver assessed as compound remaining at 3.7 MBq after 2 mins. Format: ADME, tissue-based. Particulars: read-out: Stability. An outline of the steps:
as §1

Data set [14] is described as follows: Biodistribution in human A431 cell xenografted nu/nu BALB/c mouse urine at 3.7 MBq after 60 mins. The note with it: in vivo, 1 h. The class given is ADME, organism-based, A-431.
For a further data set, the system named is Spleen. The data set is described as follows: Biodistribution in human A431 cell xenografted nu/nu BALB/c mouse spleen at 3.7 MBq after 60 mins. The note with it: in vivo, 1 h. The class given is ADME, organism-based, A-431.
For another data set, the system named is Muscle tissue. Description: Biodistribution in human A431 cell xenografted nu/nu BALB/c mouse muscle at 3.7 MBq after 60 mins. The note with it: in vivo, 1 h. Format: ADME, organism-based, A-431.
The subject of data set [15] is Duodenum. Description: Biodistribution in human A431 cell xenografted nu/nu BALB/c mouse full duodenum at 3.7 MBq after 60 mins. The class given is ADME, organism-based, A-431. The note with it: in vivo, 1 h.
A short description of data set [16]: Metabolic stability in mouse liver assessed as compound remaining at 3.7 MBq after 60 mins. Format: ADME, tissue-based. Particulars: read-out: Stability. An outline of the steps:
as §1

A further data set deals with Bone. Description: Biodistribution in human A431 cell xenografted nu/nu BALB/c mouse bone at 3.7 MBq after 60 mins. Format: ADME, organism-based, Bone element, A-431. Particulars: in vivo, 1 h.
Data set [17] in a line: Biodistribution in human A431 cell xenografted nu/nu BALB/c mouse tumor at 3.7 MBq after 60 mins. The class given is ADME, organism-based, Neoplasm, A-431. The note with it: in vivo, 1 h.
Data set [18] relates to Stomach. The data set is described as follows: Biodistribution in human A431 cell xenografted nu/nu BALB/c mouse empty stomach at 3.7 MBq after 60 mins. The class given is ADME, organism-based, A-431. Particulars: in vivo, 1 h.
Data set [19] relates to Jejunum. Description: Biodistribution in human A431 cell xenografted nu/nu BALB/c mouse empty jejunum at 3.7 MBq after 60 mins. Format: ADME, organism-based, A-431. The note with it: in vivo, 1 h.
Data set [20] is described as follows: Biodistribution in human A431 cell xenografted nu/nu BALB/c mouse full caecum at 3.7 MBq after 60 mins. The note with it: in vivo, 1 h. The class given is ADME, organism-based, A-431.
Data set [21] in a line: Metabolic stability in mouse plasma assessed as compound remaining at 3.7 MBq after 60 mins. Particulars: read-out: Stability. Format: ADME, cell-free. In outline:
as §1

Data set [22] has as its system Jejunum. The data set is described as follows: Biodistribution in human A431 cell xenografted nu/nu BALB/c mouse full jejunum at 3.7 MBq after 60 mins. The note with it: in vivo, 1 h. Format: ADME, organism-based, A-431.

Epidermal growth factor receptor, sequence (P00533 whole entry): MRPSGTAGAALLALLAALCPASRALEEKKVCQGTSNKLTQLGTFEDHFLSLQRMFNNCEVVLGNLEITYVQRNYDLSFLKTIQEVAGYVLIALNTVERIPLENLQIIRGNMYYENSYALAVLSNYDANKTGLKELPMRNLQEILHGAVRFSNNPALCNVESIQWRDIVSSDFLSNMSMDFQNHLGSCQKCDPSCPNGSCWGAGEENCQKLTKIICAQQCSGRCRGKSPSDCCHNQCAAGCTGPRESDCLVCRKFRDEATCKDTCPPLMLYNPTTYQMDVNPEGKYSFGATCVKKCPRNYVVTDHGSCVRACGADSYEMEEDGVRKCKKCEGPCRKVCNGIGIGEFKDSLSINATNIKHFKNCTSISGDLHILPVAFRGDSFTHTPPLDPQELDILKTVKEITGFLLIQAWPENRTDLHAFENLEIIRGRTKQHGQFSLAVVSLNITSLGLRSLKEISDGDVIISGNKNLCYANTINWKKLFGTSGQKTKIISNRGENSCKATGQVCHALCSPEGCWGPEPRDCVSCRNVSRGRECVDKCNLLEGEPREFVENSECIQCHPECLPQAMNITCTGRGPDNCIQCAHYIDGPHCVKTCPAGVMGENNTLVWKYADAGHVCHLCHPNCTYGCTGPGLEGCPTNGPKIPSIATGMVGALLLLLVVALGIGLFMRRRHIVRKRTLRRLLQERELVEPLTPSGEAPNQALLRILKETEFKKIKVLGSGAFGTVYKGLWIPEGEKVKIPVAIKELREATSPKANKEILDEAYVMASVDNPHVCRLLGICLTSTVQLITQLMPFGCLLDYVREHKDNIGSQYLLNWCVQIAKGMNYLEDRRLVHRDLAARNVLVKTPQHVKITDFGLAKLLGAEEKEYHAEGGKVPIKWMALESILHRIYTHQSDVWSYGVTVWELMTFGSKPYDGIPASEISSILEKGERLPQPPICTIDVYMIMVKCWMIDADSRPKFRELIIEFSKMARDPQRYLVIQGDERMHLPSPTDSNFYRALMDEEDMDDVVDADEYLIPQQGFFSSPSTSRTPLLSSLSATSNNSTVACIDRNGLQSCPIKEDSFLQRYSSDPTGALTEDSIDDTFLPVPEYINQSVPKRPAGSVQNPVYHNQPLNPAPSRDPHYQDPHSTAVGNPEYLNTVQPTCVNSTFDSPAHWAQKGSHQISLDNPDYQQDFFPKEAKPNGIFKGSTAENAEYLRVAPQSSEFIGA

The compound `Nc1cc2ncnc(Nc3cccc(Br)c3)c2cc1N` displayed an IC50 in data set [1] of more than 1000 nM.
For `CCOc1cc2ncc(C#N)c(Nc3ccc(F)c(Cl)c3)c2cc1NC(=O)/C=C/CNCc1cn(CCF)nn1`, the Drug uptake with Colon [2] is 0.197 % ID/g; with Colon [4] it was 0.236 % ID/g; in data set [5], 0.027 % ID/g; with Brain, 0.006 % ID/g; in the data set on Duodenum [6], 1.453 % ID/g; in the data set on Heart, 0.041 % ID/g. For the same compound, the Drug uptake in data set [8] came to 8.561 % ID/g; in data set [10] it was 0.392 % ID/g; in data set [11], 0.068 % ID/g; in the data set with Blood, 0.022 % ID/g; with Lung, 0.138 % ID/g; with Stomach [12] it was 1.341 % ID/g. Further, the Drug uptake is given as 0.711 % ID/g with Kidney; 0.151 % ID/g in data set [14]; 0.211 % ID/g with Spleen; 0.018 % ID/g in the data set with Muscle tissue; 1.987 % ID/g in the data set on Duodenum [15]; 0.031 % ID/g in the data set with Bone. For the same compound, the Drug uptake in [17] is recorded as 0.082 % ID/g; with Stomach [18] it was 0.215 % ID/g; in the data set on Jejunum [19], 0.344 % ID/g; in data set [20], 0.161 % ID/g; in the data set with Jejunum [22], 0.489 % ID/g. In addition, the remaining at 2 min was determined as 98.9% in data set [3] and 95% in [13]. Further, the values for the remaining at 0.5 h in [7] and in [9] were 62.8% and 85.1%, respectively. For the same compound, the results for the remaining at 1 h in data set [16] and in data set [21] were 75.5% and 49.8%, respectively.
